Screening data from PubChem BioAssay.
PAD4 FP inh – PAD4 (human) enzyme inhibition; AID 485272; Q9UM07; inhibition, % at 6.36 µM; recombinant PAD4, RCA probe fluorescence polarization; actives 0.41% (n = 330,000);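 active = percent inhibition above a cutoff equal to the mean of all tested compounds plus 3 SD, cut at about 15% in these data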;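 note: 0% = PAD4 with RCA probe and DMSO and 100% = probe without PAD4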
PRMT1 inh – PRMT1 (human) inhibition, primary screen; AID 652257; Q99873; actives 1.3% (n = 370,000); recombinant PRMT1, activity-based probe fluorescence polarization; inhibition, % at 2.79 µM;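 active = inhibition above about 21% made by adding two undisclosed values, limit read from the data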
Apaf-1 inh – human Apaf-1 inhibition. O14727. reconstituted apoptosome caspase-3 activity, DEVD-Rh110 fluorescence. inhibition, % at 20 µM. actives 0.71% (n = 330,000); active = inhibition of at least 40% at 20 µM;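 note: plate controls were DMSO wells for no effect and DEVD-CHO caspase inhibitor wells for full effect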
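Assay system: Apoptosome proteins | Medium: pH 7.5 Hepes buffer with CHAPS, BSA, DTT | Also added: Cytochrome c and DEVD-Rh110 substrate | Times: 30 min plus 50 min, RT | Detection: Rhodamine 110 fluorescence at Ex 480/Em 540 nm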
GSTO1 counter – GSTO1 inhibition, counter-screen for RBBP9 inhibitors; recombinant GSTO1, activity-based probe fluorescence polarization; inhibition, % at 5.96 µM; actives 1.1% (n = 300,000); AID 1974;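 active = inhibition above the campaign mean inhibition plus 3 SD, cut at about 35% in these data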;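 note: 0% = GSTO1-1 with DMSO and 100% = wells lacking GSTO1-1 enzyme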
TDP2 inh – TDP2 (human) inhibition, absorbance primary screen | actives 0.34% (n = 370,000) | AID 720702 | inhibition, % at 12.8 µM | recombinant TDP2, T5PNP hydrolysis, p-nitrophenol absorbance 415 nm | O95551;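 active = inhibition above the mean of all tested compounds plus 3 SD, set per campaign, cut at about 25% in these data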;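 note: 0% = DMSO with enzyme and 100% = buffer with substrate but no TDP2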
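Test system: human TDP2 enzyme; Input: 120 nM TDP2 per well; Buffer or medium: Mg2+-containing Tris-HCl buffer, pH 7.5; Reagent: 5 mM T5PNP; Dosing: 12.8 µM single point, 1% DMSO; Incubation: reaction 2 h, 37 °C; Detection: p-Nitrophenol epi absorbance; Read-out: % inhibition relative to enzyme-containing and enzyme-free wells; Replicates: single well per compound.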
Apaf-1 inh conf2 – Apaf-1 inhibition, single-dose confirmed; AID 504614; reconstituted apoptosome, caspase-3 DEVD-Rh110 fluorescence; shares compounds with Apaf-1 inh; actives 25% (n = 1,800); inhibition, % at 20 µM;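 active = mean inhibition of at least 40% at 20 µM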;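 note: plate controls were DMSO wells for no effect and DEVD-CHO caspase inhibitor control wells for full effect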
Rh110 quench – interferes with Rh110 fluorescence, flagging false Apaf-1 inhibitors. Rh110 fluorescence interference, quenched caspase reaction. 1,800 tested, under 10 active. activation (fluorescence interference), % at 20 µM. shares compounds with Apaf-1 inh;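 active = signal rise of 40% or more at 20 µM, treated as a fluorescence artifact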
Fluor interf inh – shows fluorescence interference in the Apaf-1 inhibitor assay format; fluorescence interference counterscreen, Apaf-1 assay format; shares compounds with Apaf-1 inh; AID 588538; 460 tested, under 10 active; IC50, µM; call rule not given here
The depositor's hits bear a star; x = no result shown. An excerpt weighted towards active compounds, which were near 2.6% of everything screened.

SMILES	PAD4 FP inh	PRMT1 inh	Apaf-1 inh	GSTO1 counter	TDP2 inh	Apaf-1 inh conf2	Rh110 quench	others
CC(C)(C)Cc1nnc(NS(=O)(=O)c2ccc([N+](=O)[O-])cc2)s1	5	-2	4	-7	5	x	x
O=C(Nc1ccc2nsnc2c1)N1CCCCC1	-2	1	73*	25	5	3	-3
C1CCC(C(CC2CCCCN2)C2CCCCC2)CC1 (centres undefined)	1	-5	61*	-1	-2	20	17
O=C(NCc1cccs1)c1cccc(S(=O)(=O)N2CCCCC2)c1	0	2	55*	2	8	15	5
Clc1cccc(CSc2nnc(-c3ccccn3)n2Cc2ccco2)c1	-6	-1	42*	-8	1	14	1
O=C(OCC(=O)N1CCN(S(=O)(=O)c2ccc(Cl)cc2)CC1)c1ccc([N+](=O)[O-])o1	-15	-3	69*	7	-1	14	3
Cc1cc(C)c(C#N)c(SCC(=O)Nc2nonc2N)n1	2	0	64*	12	-16	12	14
CCC(=O)Nc1c(S(=O)(=O)c2ccc(C)cc2)c2nc3ccccc3nc2n1C(C)c1ccccc1 (centres undefined)	-5	-1	44*	1	-2	15	4
CCC(CC)NC(=O)Nc1cccc(C)c1C	1	-3	-3	5	2	x	x
CC1=C(C#N)C2(O)C(=O)c3ccccc3C2(O)N1 (centres undefined)	-7	1	-11	2	-12	x	x
O=c1[nH]c(=S)[nH]c2nc(-c3ccccc3)cnc12	8	13	5	-9	-11	x	x
CCC(C)(C)c1ccc(OCCCC[n+]2cccc(C)c2C)c(C(C)(C)CC)c1	2	-1	69*	-4	-8	54*	19	Fluor interf inh=>100
COc1ccc(S(=O)(=O)Nc2ccc(N(C)C(C)=O)cc2)cc1	5	-2	10	-3	10	x	x
COC(=O)C1=C(C)N(Cc2ccccc2)C(=NCc2cc(OC)c(OC)c(OC)c2)N[C@H]1c1ccc(Br)cc1	-1	x	55*	x	x	11	7
CCOc1ccc(-n2c(SCC(=O)Nc3cccc4ccccc34)nnc2-c2ccco2)cc1	x	8	x	x	0	x	x
C[C@@H](CN1CCC[C@H]1CN1C(N)=NC[C@@H]1Cc1ccccc1)N1C[C@@H](Cc2ccccc2)N(CCc2ccc(Cl)c(Cl)c2)C1=N	4	x	74*	x	x	29	5
Cc1ccc(NC(=O)CN2C(=O)N/C(=C/c3cc(C)n(-c4ccc(C(=O)O)cc4)c3C)C2=O)cc1	x	7	x	x	8	x	x
Clc1ccc(-c2nc3ccc(Cl)cn3c2Cc2cccc(Cl)c2)cc1	x	2	x	x	-4	x	x
O=C1CC(=Nc2ccccc2)NN1c1ccccc1	-2	-3	66*	20	4	19	8
N#Cc1cccc(NC(=O)CSc2cccc[n+]2[O-])c1	1	-3	9	x	-24	x	x
COc1ccc(N2CCN(C(=O)c3ccc(COc4ccc5c(C)cc(=O)oc5c4)cc3)CC2)cc1	-4	1	58*	0	13	17	5
COc1ccc(CC(=O)N[C@@H](C)C(=O)N2CCC3(CC2)NCCc2[nH]cnc23)cc1	-1	1	-15	0	5	x	x
Cc1cccc(C)c1NC(=O)CN1CCN(CCCC(c2ccc(F)cc2)c2ccc(F)cc2)CC1	1	-6	51*	3	2	19	11
CCCCCCCCNC(C)C(O)c1ccc(SC(C)C)cc1 (centres undefined)	-4	3	58*	2	-6	17	3
CCOC(=O)c1cnc2ccc(C)cc2c1Nc1ccc(N2CCOCC2)cc1	-1	-3	41*	10	2	37	9
